# Measurements pooled from the literature.
# Target: Tyrosine-protein kinase FRK (FRK, Homo sapiens, UniProt P42685)
SMILES,test,conditions,remaining binding
C[C@@H](c1cccc(C#N)c1)n1cc(Cl)cc(C(N)=O)c1=N,"cell-free assay, competition with immobilised ligand",1 µM,100%
COc1ccnn2ncc(-c3ccnc(N(C)C)n3)c12,binding,1 µM,92%
COc1cnc(Nc2cccc(S(N)(=O)=O)c2)nc1N1CCN(c2ccccc2)CC1,"binding, competition with immobilised ligand",1 µM,100%
N[C@H]1CCN(c2nccc(-c3cnn4ncccc34)n2)C1,"binding, competition with immobilised ligand",1 µM,100%
O=C(Nc1c[nH]nc1C(=O)NC1CCNCC1)c1cc(F)cc(F)c1,"binding, competition with immobilised ligand",1 µM,82%
C=CC(=O)N1CCC(C(=O)NCC(=O)N2CCN(c3nc(-c4cnc(N)nc4C(F)F)nc(N4CCOCC4)n3)CC2)CC1,"binding, competition with immobilised ligand",1 µM,100%
Cc1cnc(Nc2ccc(C(=O)N3CCC(N4CCCC4)CC3)cc2)nc1-c1cc2ccccc2s1,"binding, competition with immobilised ligand",1 µM,76%
Cc1cnn2ncc(-c3ccnc(N(C)C)n3)c2c1,"binding, competition with immobilised ligand",1 µM,100%
CNC(=O)Nc1ccc2c(c1)[C@@]1(CC2)OC(=O)N(CC(=O)N(Cc2ccc(F)cc2)[C@@H](C)C(F)(F)F)C1=O,"cell-free assay, competition with immobilised ligand",1 µM,95%
C[C@@H]1CCN(c2nccc(-c3cnn4ncccc34)n2)C1,binding,1 µM,100%
N#Cc1ccc(Nc2ccc3[nH]c(=O)[nH]c3c2)c(Cl)c1,"cell-free assay, competition with immobilised ligand",1 µM,73%
F[C@@H]1CCN(c2nccc(-c3cnn4ncccc34)n2)C1,binding,1 µM,88%
COc1ncc2cc3ccccc3nc2c1C#N,"cell-free assay, competition with immobilised ligand",5 µM,99%
CC1CCCN1c1nccc(-c2cnn3ncccc23)n1 (stereo not shown),"binding, competition with immobilised ligand",1 µM,88%
O=C(Nc1cnc(Oc2ccc(F)cc2)nc1)N1CCc2ncccc2[C@@H]1c1ccc(F)cc1,"cell-free assay, competition with immobilised ligand",1 µM,98%
O=C(c1ccc(Nc2ncc(Cl)c(-c3cc4ccccc4s3)n2)cc1)N1CCC(N2CCCC2)CC1,"binding, competition with immobilised ligand",1 µM,90%
Nc1c(C(=O)NCc2ccc(C(=O)NCCCC3CCCCC3)cc2)cnn1-c1ccccc1,"cell-free assay, competition with immobilised ligand",0.1 µM,100%
C[C@@H](c1ccc(-n2cnc3c(N)ncnc32)cc1)N1CCc2nn(C)c(Cc3ccccc3)c2C1=O,"binding, competition with immobilised ligand",0.1 µM,91%
CS(=O)(=O)N1CCCC(NC(=O)[C@H](CCC2CCCCC2)NC(=O)c2ccc(CNc3ncnc4c3nnn4-c3ccccc3)cc2)C1 (stereo partly shown),"cell-free assay, competition with immobilised ligand",0.1 µM,60%
O=C(c1ccc(Nc2nccc(-c3cc4ccccc4s3)n2)cc1)N1CCC(N2CCCC2)CC1,"binding, competition with immobilised ligand",1 µM,83%
NS(=O)(=O)c1cc(NC(=O)C2(c3ccccc3Cl)CC2)ccc1Oc1cccc(Cl)c1,"cell-free assay, competition with immobilised ligand",1 µM,99%
c1cncc(-c2cccc(Nc3nccc(NC4CCCCC4)n3)c2)c1,"binding, competition with immobilised ligand",10 µM,53%
